# Data from paper PMC3601785 (ACS medicinal chemistry letters, 2012).
# Key:
# [1] = pharmacokinetic analysis, single i.v. or i.p. dose; assay type: in vivo, male CD-1 mice; conditions: male, CD-1, mouse, plasma, other: intravenous (i.v.) or intraperitoneal (i.p.)
# Summary of the method: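 Single dose given iv or ip to male CD-1 mice in 1:1:15 Cremophor:EtOH:phosphate-buffered saline. Plasma concentrations used to derive half-life, Cmax, C0 (maximum plasma concentration extrapolated to t = 0) and AUC extrapolated to infinity and normalized to dose in mg/kg.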
# [2] = system: RSK biomarkers (peEF2, cyclin D1, phospho-motif) in MCF-7 cells; assay: RSK biomarkers in PMA-stimulated MCF-7 cells by immunoblotting; assay type: cell-based, human; conditions: MCF-7 cells pre-treated with SL0101 (100 μM) or 7 (25 μM), then PMA
# Summary of the method: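 MCF-7 cells pretreated with test compound (reference inhibitor 100 μM; analogue 25 μM) or vehicle, then treated with DMSO or the mitogen PMA. Lysates analysed by immunoblotting for RSK biomarkers, including eEF2 phosphorylation.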
# aqueous solubility = assay type: physicochemical
# p70 S6 kinase = conditions: cited from earlier work
# [3] = system: mitogen-and stress-activated kinase; conditions: cited from earlier work
# Aurora B = conditions: [ATP] lower than in the RSK assay; cited from earlier work
# PIM 3 = conditions: [ATP] lower than in the RSK assay; cited from earlier work
# [4] = molecular target: T1, purified, recombinant RSK2 (Homo sapiens, UniProt P51812); assay: in vitro kinase assay, inhibition of purified recombinant RSK2; assay type: biochemical
# MCF-7 cells = assay: MCF-7 proliferation; assay type: cell-based, human
# Summary of the method: (§1)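 Test compound added at time 0 at various concentrations. Proliferation read as cellular ATP content after 48 h of treatment. Values expressed as fold proliferation as a percentage of vehicle-treated cells. n = 3 experiments, each in quadruplicate, with SD and Student's t test against vehicle; for MCF-7, also against the reference inhibitor.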
# MCF-10A cells = assay: MCF-10A proliferation; assay type: cell-based; conditions: various concentrations, 48 h
# Summary of the method: as §1
# [5] = molecular target: T1, purified, recombinant RSK2; conditions: cited from earlier work
# T1 sequence (P51812 whole entry, species assumed): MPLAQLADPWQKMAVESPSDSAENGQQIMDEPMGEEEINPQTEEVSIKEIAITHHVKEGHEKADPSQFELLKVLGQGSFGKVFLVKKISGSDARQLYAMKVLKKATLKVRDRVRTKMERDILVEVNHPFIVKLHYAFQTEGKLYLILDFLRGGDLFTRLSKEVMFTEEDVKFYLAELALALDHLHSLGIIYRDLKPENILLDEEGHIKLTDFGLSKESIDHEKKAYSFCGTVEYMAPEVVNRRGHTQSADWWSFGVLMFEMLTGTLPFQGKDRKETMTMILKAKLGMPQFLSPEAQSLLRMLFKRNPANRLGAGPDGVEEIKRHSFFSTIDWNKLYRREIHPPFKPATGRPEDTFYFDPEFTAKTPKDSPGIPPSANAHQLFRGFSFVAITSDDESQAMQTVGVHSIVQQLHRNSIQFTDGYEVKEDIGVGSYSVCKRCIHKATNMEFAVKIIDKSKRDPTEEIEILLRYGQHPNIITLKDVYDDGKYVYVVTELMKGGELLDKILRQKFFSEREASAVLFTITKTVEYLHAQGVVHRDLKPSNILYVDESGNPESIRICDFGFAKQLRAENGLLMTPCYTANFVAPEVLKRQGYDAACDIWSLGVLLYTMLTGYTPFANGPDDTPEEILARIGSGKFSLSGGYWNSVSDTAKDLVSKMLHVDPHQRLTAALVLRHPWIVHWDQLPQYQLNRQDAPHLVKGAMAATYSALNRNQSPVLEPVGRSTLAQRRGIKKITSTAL
smiles,measurement,setting,value
CC(=O)O[C@@H]1[C@@H](OC(C)=O)[C@@H](O)[C@H](Oc2c(-c3ccc(O)cc3)oc3cc(O)cc(O)c3c2=O)O[C@H]1C [SL0101],half-life,[1],< 30 min
same,cyclin D1 levels,[2],decreased cyclin D1 levels
same,"intensity of band at ~ 27 kDa, (Lys/Arg)XX(Lys/Arg)X(pSer/pThr) motif antibody",[2],intensity decreases
same,peEF2 levels compared to the PMA control,[2],increased peEF2 levels
same,solubility,aqueous solubility; carrier of 1:1:15 Cremophor:EtOH:phosphate-buffered saline was required,limited solubility
same,inhibition of p70 S6 kinase,p70 S6 kinase,did not inhibit
same,inhibition of mitogen-and stress-activated kinase,[3],did not inhibit
same,inhibition of Aurora B,Aurora B,partially inhibit
same,inhibition of PIM 3,PIM 3,partially inhibit
CCC[C@@H]1O[C@@H](Oc2c(-c3ccc(O)cc3)oc3cc(O)cc(O)c3c2=O)[C@H](O)[C@H](O)[C@H]1OC(C)=O [compound 5],change of RSK2 IC50 in comparison to the 5″-n-propyl analogue 3,[4],"increased the IC50, but this difference was not statistically significant"
CCC[C@@H]1O[C@@H](Oc2c(-c3ccc(O)cc3)oc3cc(O)cc(O)c3c2=O)[C@H](OC(C)=O)[C@H](O)[C@H]1OC(C)=O [compound 6],change of RSK2 IC50 in comparison to the 5″-n-propyl analogue 3,[4],did not alter the IC50
CCC[C@@H]1O[C@@H](Oc2c(-c3ccc(O)cc3)oc3cc(O)cc(O)c3c2=O)[C@H](O)[C@H](OC(C)=O)[C@H]1OC(C)=O [compound 7],"ability to inhibit MCF-7 proliferation, fold better compared to SL0101 (1)",MCF-7 cells,2 fold
same,inhibition of MCF-7 proliferation,"MCF-7 cells; various concentrations, 48 h",inhibits MCF-7
same,inhibition of MCF-10A proliferation,MCF-10A cells,not MCF-10A proliferation
same,cyclin D1 levels,[2],decreased cyclin D1 levels
same,"intensity of band at ~ 27 kDa, (Lys/Arg)XX(Lys/Arg)X(pSer/pThr) motif antibody",[2],intensity decreases
same,peEF2 levels compared to the PMA control,[2],increased peEF2 levels
same,solubility,aqueous solubility; aqueous solution,≤ 25 µM
CCC[C@@H]1O[C@@H](Oc2c(-c3ccc(O)cc3)oc3cc(O)cc(O)c3c2=O)[C@H](OC(C)=O)[C@H](OC(C)=O)[C@H]1OC(C)=O [compound 8],change of RSK2 IC50 in comparison to the 5″-n-propyl analogue 3,[4],doubled the IC50
CC1OC(Oc2c(-c3ccc(O)cc3)oc3cc(O)cc(O)c3c2=O)C(O)C(O)C1O (centres unmarked) [deacetylated SL0101],"potency for RSK inhibition, fold less potent than SL0101 (1)",[5],~ 10 fold
